Test results reported in paper PMC11613628 (Journal of Medicinal Chemistry, 2024).
“Also recorded” adds a separate entry of the source. Read-outs that look alike come from different tables or passages of the source. Where a SMILES comes first, the peptide text is derived from it. Bridges are numbered along the chain shown (N, C = ends). [ ]: non-standard residue; d: D form. Tyr(SO2F) = N[C@@H](Cc1ccc(OS(=O)(=O)F)cc1)C(=O)O; S5 = C=CCCC[C@](C)(N)C(=O)O

How the values were obtained:
hMcl-1(172–323) [1] = biological target: T1, hMcl-1(172–323) (Homo sapiens, UniProt Q07820); test: SDS gel electrophoresis, covalent adduct formation; assay type: binding; conditions: 10 μM protein, 100 μM compound
T1 sequence (Q07820 172-323): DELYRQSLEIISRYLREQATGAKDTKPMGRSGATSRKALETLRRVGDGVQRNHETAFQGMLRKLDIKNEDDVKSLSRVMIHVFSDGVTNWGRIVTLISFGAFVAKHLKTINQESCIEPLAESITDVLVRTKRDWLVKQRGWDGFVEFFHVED
Procedure, shortened: (§1)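 Wild-type, His224Ala, His252Ala or Lys234Ala hMcl-1(172–323) (10 μM) was incubated with or without 100 μM test agent in 50 mM phosphate pH 7.5, 150 mM NaCl, 1% DMSO. Samples ran on 12% Bis-Tris SDS-PAGE with MOPS running buffer and protein stain. Mutants were sampled at 7 h. Wild type was also sampled over a time course, and complex formation was estimated qualitatively from the gel.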

[2] = biological target: His224Ala hMcl-1(172–323) (Homo sapiens, UniProt Q07820, H224A); test: LC-MS analysis of covalent complex, His224Ala mutant; assay type: binding; conditions: 10 μM protein, 100 μM compound, 7 h
Sequence of His224Ala hMcl-1(172–323) (Q07820 172-323 H224A): as the sequence (Q07820 172-323) above, with H53A counted along it

[3] = biological target: T2, 6×His-tagged hMcl-1(172–323) (Homo sapiens, UniProt Q07820); test: DELFIA displacement assay; assay type: binding
T2 sequence (Q07820 172-323): as the sequence (Q07820 172-323) above
Procedure, shortened: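 6×His-tagged hMcl-1(172–323) (16 nM) in a heterogeneous DELFIA format. The test agent displaces a biotinylated BIM BH3 reference peptide. Test agent was preincubated with protein for a fixed time (2 h for the peptide series) before dose–response measurement. IC50 was taken from the dose–response curves, and the ratio line is the ratio of these IC50 values.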

[4] = biological target: hMcl-1(172–323) His252Ala (Homo sapiens, UniProt Q07820, H252A); test: SDS gel electrophoresis, His252Ala mutant; assay type: binding; conditions: 100 μM compound, 7 h
Sequence of hMcl-1(172–323) His252Ala (Q07820 172-323 H252A): as the sequence (Q07820 172-323) above, with H81A counted along it
Procedure, shortened: as §1

[5] = biological target: hMcl-1(172–323) His224Ala (Homo sapiens, UniProt Q07820, H224A); test: SDS gel electrophoresis, His224Ala mutant; assay type: binding; conditions: 100 μM compound, 7 h
Sequence of hMcl-1(172–323) His224Ala (Q07820 172-323 H224A): as the sequence (Q07820 172-323) above, with H53A counted along it
Procedure, shortened: as §1

hMcl-1(172–323) [6] = biological target: T1, hMcl-1(172–323); test: LC-MS analysis of covalent complex; assay type: binding; conditions: 10 μM protein, 100 μM compound, 7 h, room temperature
[7] = biological target: hMcl-1(172–323) Lys234Ala (Homo sapiens, UniProt Q07820, K234A); test: SDS gel electrophoresis, Lys234Ala mutant; assay type: binding; conditions: 100 μM compound, 7 h
Sequence of hMcl-1(172–323) Lys234Ala (Q07820 172-323 K234A): as the sequence (Q07820 172-323) above, with K63A counted along it
Procedure, shortened: as §1

6×His-hBfl-1(1–149) = test: DELFIA displacement assay against hBfl-1; assay type: binding, human; conditions: same experimental conditions as the hMcl-1 DELFIA assay
hMcl-1 = hMcl-1 (Homo sapiens, UniProt Q07820); test: Kinetic measurements with the DELFIA assay; assay type: binding
Sequence of hMcl-1 (Q07820 172-323): as the sequence (Q07820 172-323) above
Procedure, shortened: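 In the DELFIA format, wells with 16 nM Mcl-1 and 1:2000 Eu–N1 anti-6×His antibody were incubated 2 h, then with test compound for 0, 2, 5, 10, 20 and 40 min. Wells were washed three times and given enhancement solution for 10 min, then Eu fluorescence was read (excitation 340, emission 615). kobs came from the slope of % inhibition versus time, plotted against concentration and fitted hyperbolically to give KI and kinact.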

[8] = Chemical stability in aqueous buffer by 1D 1H and 19F NMR; assay type: physicochemical; conditions: 100 μM in 50 mM phosphate pH 7.5, 150 mM NaCl; up to 48 h
Procedure, shortened: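 Test compound at 100 μM in 50 mM phosphate pH 7.5, 150 mM NaCl. 1D 1H spectra were collected at set time points, and 19F 1D spectra were recorded in the same buffer at various time points on a 600 MHz instrument. Stability was judged from changes in the spectra over time.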

[9] = Plasma stability by 1D 1H NMR; assay type: in vitro ADME; conditions: human plasma in PBS
[10] = biological target: T2, 6×His-tagged hMcl-1(172–323); conditions: against hMcl-1; previously identified minimal binding peptide; cited from earlier work

| Molecule | band shift (stable adduct) (hMcl-1(172–323) [1]; 7 h incubation) | covalent adduct by mass spectrometry [2] | IC50 [3] [nM] | band shift (stable adduct) [4] | band shift (stable adduct) [5] | covalent adduct by mass spectrometry (hMcl-1(172–323) [6]) | band shift (stable adduct) [7] | time to approximately 50% complex formation (hMcl-1(172–323) [1]; qualitative from gel) [h] | time to complete (or nearly complete) adduct formation (hMcl-1(172–323) [1]; qualitative from gel) [h] | times less active against hBfl-1(1–149) than hMcl-1 (6×His-hBfl-1(1–149)) [times] | kinact/KI (hMcl-1) [M⁻¹ s⁻¹] | chemical stability in aqueous buffer [8] | plasma stability ([9]; 8 h) | remaining after incubation in plasma ([9]; 24 h) [%] | IC50 [10] [nM] |
| --- | --- | --- | --- | --- | --- | --- | --- | --- | --- | --- | --- | --- | --- | --- | --- |
| CC[C@H](C)[C@H](NC(C)=O)C(=O)N[C@@H](C)C(=O)N[C@@H](CCC(=O)O)C(=O)N[C@@H](CCC(N)=O)C(=O)N[C@@H](CC(C)C)C(=O)N[C@@H](CCCNC(=N)N)C(=O)N[C@@H](CCCNC(=N)N)C(=O)N[C@H](C(=O)NCC(=O)N[C@@H](CC(=O)O)C(=O)N[C@@H](CCCNC(=N)N)C(=O)N[C@@H](Cc1ccc(OS(=O)(=O)F)cc1)C(N)=O)[C@@H](C)CC [compound 6] (Ac-IAEQLRRIGDR[Tyr(SO2F)]-NH2) | band shift | no MW increase was observed | 8.1 | band shifts | not with the His224Ala mutant | forms a stable 1:1 complex | band shifts | – | – | – | – | – | – | – | – |
| CC[C@H](C)[C@H](NC(C)=O)C(=O)N[C@@H](C)C(=O)N[C@@]1(C)CCC/C=C\CCC[C@@](C)(C(=O)N[C@H](C(=O)NCC(=O)N[C@@H](CC(=O)O)C(=O)N[C@@H](CCCNC(=N)N)C(=O)N[C@@H](Cc2ccc(OS(=O)(=O)F)cc2)C(N)=O)[C@@H](C)CC)NC(=O)[C@H](CCCNC(=N)N)NC(=O)[C@H](CC(C)C)NC(=O)[C@H](CCC(N)=O)NC1=O [compound 9] (Ac-IA[S5]QLR[S5]IGDR[Tyr(SO2F)]-NH2; staple (Z) 3-7) | – | could not form a covalent adduct | 5.8 ± 0.9 | – | – | corresponding to the anticipated mass of the covalent adduct | – | ~1 | ≤ 4 | ~160 | 67000 ± 3e+07 | No significant spectral changes were observed; also recorded: did not observe any degradation | remains mostly intact | ~40 | – |
| IAEQLRRIGDRF | – | – | – | – | – | – | – | – | – | – | – | – | – | – | 250 |
